Screening data deposited in PubChem BioAssay by Broad Institute.
FN deposit inh – fibronectin deposition inhibition | inhibition, % at 12.6 µM | AID 743247 | AH1F fibroblasts, Alexa488-fibronectin deposition fluorescence, overnight | 350,000 tested, 0.086% active;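 active = mean inhibition across replicates of 30% or more, regardless of how many single replicates reach that level; inconclusive = mean under 30% yet at least half of replicates reach 30%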
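Test system: AH1F fibroblast monolayer depositing Alexa488-labelled fibronectin into matrix. Input: 10000 cells per well. Technique: fluorescence, ex 485 nm, em 525 nm. Buffer or medium: DMEM plus 2% serum, read in PBS. Timing: 1 h cell adhesion before compound, then overnight fibronectin incubation. Compound: single dose, pinned. Read-out basis: inhibition from reduced deposited-fibronectin fluorescence.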
Shn3 3UTR inh – reduces Shn3 3'UTR luciferase signal in osteoblasts; Clone20 osteoblast Shn3 3'UTR firefly luciferase, 24 h; inhibition, % at 12.5 µM; 360,000 tested, 0.52% active; AID 588674;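 active = mean inhibition of at least 75% with every replicate also reaching 75%; inconclusive = mean inhibition at least 75% but some replicate below; inactive = mean inhibition below 75%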
PAX8 inh HTS – PAX8 transcriptional activity inhibition; RMG-I TPO-luciferase reporter, SteadyGlo, 24 h; inhibition, % at 12.6 µM; 360,000 tested, 1.2% active;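 active = mean replicate inhibition at least 60% with every replicate also reaching 60%; inconclusive = only one of the two criteria is met; inactive = mean below 60% and not all replicates reaching 60%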;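 note: luciferase light reporting Pax8 driven TPO promoter activity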
EWS-Fli block – EWS/Fli transcriptional activity inhibition; AID 651661; 350,000 tested, 0.67% active; inhibition, % at 12.6 µM; A673 NR0B1-luciferase reporter, viability-normalised;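 active = mean inhibition of at least 50% after viability correction, with every replicate also passing that limit; inconclusive = mean reaches 50% but only one of two replicates passes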;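 note: firefly luciferase signal divided by Alamar Blue viability fluorescence both relative to DMSO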
LMP1 NFkB inh – reduces LMP1-driven NF-kappaB luciferase signal; LMP1-induced NF-kappaB luciferase reporter cells, luminescence; inhibition, % at 12.5 µM; 350,000 tested, 0.69% active; in the data active = inhibition above about 41%; inconclusive = no clear call, values can overlap the other calls
aSyn UTR inh – MLPCN primary screen, SNCA 5' untranslated region; alpha-synuclein 5'UTR reporter, inhibitor activity; inhibition, % (tested at 7.5 µM); 300,000 tested, 0.82% active; AID 1813; in the data active = inhibition above about 60%; inconclusive = no clear call, values can overlap the other calls;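 note: H4 neuroglioblastoma cells stably carrying SNCA 5'UTR luciferase fusion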
Large screens that a line does not name were inactive. Only some compounds are listed: those with a hit (about 2.1% of all), similar ones and a draw of the others.

O=[N+]([O-])c1c(Cl)c(Cl)c(Cl)c(Cl)c1Cl	none (no result: aSyn UTR inh)
COC(=O)C(O)(c1ccc(NC(=S)NC(=O)c2ccc(Cl)cc2Cl)cc1)C(F)(F)F (stereo unspecified)	PAX8 inh HTS 83.8
COC(=O)C[C@H]1CC[C@@H]2NC[C@@H](O)COC[C@H]2O1	none (no result: Shn3 3UTR inh, LMP1 NFkB inh, aSyn UTR inh)
COc1ccc(-n2nnnc2C(CCc2ccccc2)N2CCC(n3c(=O)[nH]c4ccccc43)CC2)cc1 (stereo unspecified)	PAX8 inh HTS 104.4 (no result: FN deposit inh, LMP1 NFkB inh, aSyn UTR inh)
Fc1ccc(C[n+]2c(-c3ccccc3)cc(-c3ccccc3)cc2-c2ccccc2)cc1	PAX8 inh HTS 88.6 (no result: Shn3 3UTR inh, LMP1 NFkB inh)
CN(C)c1ccc(CN2CC=C(c3ccc(F)cc3)CC2)cc1	none (no result: PAX8 inh HTS, EWS-Fli block)
COC1=C(C)C(=O)C2=C(C1=O)C(CO)N1C(C#N)C3CC4C(C1C2N1CCOC41)N3C (stereo unspecified)	PAX8 inh HTS 92.4, LMP1 NFkB inh 85.6 (no result: aSyn UTR inh)
CC(=O)OC[C@]12CCC(C)=C[C@H]1O[C@@H]1[C@H](O)[C@@H](OC(C)=O)[C@@]2(C)[C@]12CO2	Shn3 3UTR inh 99.1, EWS-Fli block 55.5, LMP1 NFkB inh 74.1 (no result: FN deposit inh, PAX8 inh HTS, aSyn UTR inh)
C[n+]1c(-c2ccccc2)cc(-c2ccc(O)cc2)cc1-c1ccccc1	none
COc1ccc(C(=O)N/N=C/C23CC[C@@H](O)CC2(O)CC[C@@H]2[C@@H]3CCC3(C)C(C4=CC(=O)OC4)CCC23O)cc1 (stereo partly specified)	aSyn UTR inh 88.5
CC[C@@H](O)C[C@H]1CCC[C@@]2(C[C@@H]3OC(=O)/C=C/[C@@](C)(O)[C@@H](O)[C@H](C)[C@@H](O)[C@H](OC4CCC(N(C)C)C(C)O4)[C@@H](O)[C@](C)(O)CCCCC/C=C/[C@@H]4CC(C)(C)O[C@@]4(O)C[C@H](O2)[C@H]3C)O1 (stereo partly specified)	Shn3 3UTR inh 90.2, PAX8 inh HTS inconclusive (no result: aSyn UTR inh)
Nc1cc(Cl)c2nonc2c1[N+](=O)[O-]	Shn3 3UTR inh 94.8, PAX8 inh HTS 76.1 (no result: EWS-Fli block, aSyn UTR inh)
COc1ccc(C(c2nnnn2-c2ccc3c(c2)OCCO3)N2CCC(n3c(=O)[nH]c4ccccc43)CC2)cc1 (stereo unspecified)	none (no result: LMP1 NFkB inh, aSyn UTR inh)
CN(C)c1ccc(C(=O)N/N=C/C23CC[C@@H](O)CC2(O)CC[C@@H]2[C@@H]3CCC3(C)C(C4=CC(=O)OC4)CCC23O)cc1 (stereo partly specified)	aSyn UTR inh 94.9 (no result: Shn3 3UTR inh)
O=[N+]([O-])c1ccc(CN2CC=C(c3ccccc3)CC2)cc1	LMP1 NFkB inh 42.9 (no result: FN deposit inh, PAX8 inh HTS, EWS-Fli block)
Cc1ccc(-c2cc(-c3ccccc3)cc(-c3ccccc3)[n+]2-c2ccccc2C(=O)O)cc1	PAX8 inh HTS 77.2
COc1cccc(-c2ccc([C@@H]3[C@H]4CN(C(=O)Cc5ccncc5)CCCCN4[C@H]3CO)cc2)c1	none (no result: Shn3 3UTR inh, EWS-Fli block, LMP1 NFkB inh, aSyn UTR inh)
CCCc1nc2ccc(Br)cc2c(=O)n1-c1ccc([N+](=O)[O-])c(C(F)(F)F)c1	Shn3 3UTR inh 92.8, PAX8 inh HTS 93.4, LMP1 NFkB inh 44.4 (no result: EWS-Fli block)
CCOC(C[n+]1c(-c2ccccc2)cc(C)cc1-c1ccccc1)OCC	PAX8 inh HTS 67.3
O=C(OC1CCN(CCCl)CC1)C(c1ccccc1)c1ccccc1	Shn3 3UTR inh 93.3, LMP1 NFkB inh 51.1 (no result: aSyn UTR inh)
O=[N+]([O-])c1ccc(-[n+]2c(-c3ccccc3)cc(-c3ccccc3)cc2-c2ccccc2)cc1	none
CC(C)NC(=O)N1C[C@@H]2N[C@H](C1)C2c1ccccc1 (stereo partly specified)	none (no result: Shn3 3UTR inh, PAX8 inh HTS, EWS-Fli block, LMP1 NFkB inh, aSyn UTR inh)
CN1CC=C(c2c[nH]c3ccccc23)CC1	none
C1=C(c2c[nH]c3ccccc23)CCN(Cc2ccccc2)C1	PAX8 inh HTS 64.2
CCN1[C@@H]2Cn3c(ccc(-c4ccc(OC)cc4)c3=O)[C@H]1[C@@H](C(=O)OC)[C@@H]2CO	none (no result: FN deposit inh, Shn3 3UTR inh, PAX8 inh HTS, LMP1 NFkB inh, aSyn UTR inh)
Clc1ccc(C[n+]2c(-c3ccccc3)cc(-c3ccccc3)cc2-c2ccccc2)cc1	PAX8 inh HTS 97.3, LMP1 NFkB inh inconclusive
CCCNC(=O)[C@H]1[C@H](CO)[C@H]2Cn3c(cccc3=O)[C@H]2N1C	none (no result: FN deposit inh, Shn3 3UTR inh, LMP1 NFkB inh, aSyn UTR inh)
Cc1ccc2nc(-c3ccc(CN4CCC(n5c(=O)[nH]c6ccccc65)CC4)cc3)c(-c3ccccc3)nc2c1	PAX8 inh HTS 64.9 (no result: FN deposit inh, Shn3 3UTR inh, LMP1 NFkB inh, aSyn UTR inh)
CC12CC[C@H]3[C@@H](CCC4(O)C[C@H](O)CCC34/C=N/NC(=O)c3ccc(O)cc3)C1(O)CCC2C1=CC(=O)OC1 (stereo partly specified)	none (no result: Shn3 3UTR inh)
